Source: PubChem (The Scripps Research Institute Molecular Screening Center)
This is a sample that favours compounds with a hit; in the whole collection about 1.2% have one here.
IDE cell inh – human IDE inhibitors in live cells, primary screen, fluorescence polarization, HEK cells, FAbetaB substrate; FAbetaB cleavage; inhibition, % at 5.59 µM; 320,000 compounds, 0.41% hits;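 active means percent inhibition above the average of all tested compounds plus 3 SD, set per screening campaign, cut at about 16% in these data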;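 further: IDE supplied by intact live HEK cells; FP after avidin binding of uncleaved biotin substrate so inhibition keeps polarization high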
IDE cell activ – human IDE activators in live cells, primary screen, fluorescence polarization, HEK cells, FAbeta-B substrate; Insulin-degrading enzyme (Homo sapiens), P14735; FAbeta-B cleavage; 0% vehicle, 100% cell-free pure enzyme wells; activation, % at 5.96 µM; 340,000 compounds, 0.073% hits; AID 493087, 2011;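 active means activation above the mean of all tested compounds plus 3 SD, set per screening campaign, cut at about 17% in these data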
proCasp7 act – procaspase-7 activators, primary screen, counter-screen for procaspase-3 activator project, biochemical, absorbance, HTS, human; Caspase-7 (Homo sapiens), P55210; activation, % at 8.5 µM; recombinant procaspase-7, Ac-DEVD-pNA absorbance 405 nm; D23A/D198A/D206A triple mutant, cannot self-cleave; scale: DMSO 0, 5 µM enzyme 100; 330,000 compounds, 0.093% hits;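 active means percent activation above the screen-wide mean plus 3 SD, cut at about 25% in these data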
Target sequence (P55210 whole entry D23A/D198A/D206A): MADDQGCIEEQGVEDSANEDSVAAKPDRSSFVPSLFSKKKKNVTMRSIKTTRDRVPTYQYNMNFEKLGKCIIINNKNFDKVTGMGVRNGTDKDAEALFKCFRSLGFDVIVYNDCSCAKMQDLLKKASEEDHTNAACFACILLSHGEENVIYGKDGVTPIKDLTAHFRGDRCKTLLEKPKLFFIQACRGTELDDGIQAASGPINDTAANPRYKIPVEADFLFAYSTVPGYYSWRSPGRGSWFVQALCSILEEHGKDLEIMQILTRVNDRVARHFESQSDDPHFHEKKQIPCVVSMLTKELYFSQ
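Test system: Procaspase-7 triple mutant (PC-7 D3A). Also added: Ac-DEVD-pNA substrate, 400 µM as added. Schedule: 1 h enzyme–compound preincubation and 2 h substrate reaction, both 25 °C. Signal: p-Nitroaniline absorbance at 405 nm, read at 0 and 120 min. Control set: low DMSO alone, high DMSO plus 5 µM PC-7.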
procasp3 activ – activators of human procaspase-3 D3A mutant, primary screen, biochemical, absorbance, PC-3 D3A mutant, single concentration | Caspase-3 (Homo sapiens), P42574 | recombinant procaspase-3 D3A, Ac-DEVD-pNA absorbance 405 nm | activation, % at 8.5 µM | 330,000 compounds, 0.11% hits | AID 463141, 2010;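 active means activation above the mean of all tested compounds plus 3 SD, cut at about 21% in these data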
Target sequence (P42574 whole entry D9A/D28A/D175A): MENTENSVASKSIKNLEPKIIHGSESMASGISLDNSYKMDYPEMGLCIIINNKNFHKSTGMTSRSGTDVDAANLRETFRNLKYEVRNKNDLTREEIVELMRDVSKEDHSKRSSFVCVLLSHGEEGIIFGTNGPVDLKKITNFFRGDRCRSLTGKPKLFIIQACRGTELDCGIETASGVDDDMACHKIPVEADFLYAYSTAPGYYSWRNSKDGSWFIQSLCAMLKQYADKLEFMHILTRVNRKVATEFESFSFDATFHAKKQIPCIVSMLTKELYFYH
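assay system = Procaspase-3 D3A mutant | signal = absorbance at 405 nm, 0 and 120 min | times = 1 h preincubation plus 2 h reaction at 25 °C | repeats = single replicate | read-out = % activation between DMSO and enzyme-spiked controls | medium = Zinc-free HEPES saline buffer with Triton X-100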
TPT1 inhibitor – Candida albicans TPT1 enzyme inhibitors, primary screen, biochemical, fluorescence polarization | tRNA 2'-phosphotransferase TPT1 (Candida albicans SC5314) | 300,000 compounds, 0.81% hits | inhibition, % at 5 µM | recombinant caTPT1, FP RNA substrate dephosphorylation;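 active means inhibition above the mean of all tested compounds plus 3 SD, set per screening campaign, cut at about 24% in these data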
IDE cell inh cf – human IDE inhibitors in live cells, confirmation, fluorescence polarization, HEK cells, FAbetaB substrate | shares compounds with IDE cell inh | FAbetaB cleavage | inhibition, % at 5.59 µM | 1,200 compounds, 51% hits;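 active means mean inhibition across triplicate wells above the cutoff set by the earlier primary insulin-degrading enzyme screen, cut at about 16% in these data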
HEK cytotox – cytotoxicity in HEK cells, cytotoxicity control for IDE inhibitor project, cell-based, luminescence. HEK293 cytotoxicity, ATP luminescence. 1,200 compounds, 28% hits. inhibition, % at 5.59 µM. shares compounds with IDE cell inh; in the data active means inhibition above about 22%
Large screens that a line does not name were inactive (follow-up assays come after a bar, where shown).

Cc1c(-n2cc(C(=O)c3cc(Cl)ccc3O)cc(C#N)c2=O)c(=O)n(-c2ccccc2)n1C	IDE cell inh 17.2 | IDE cell inh cf 24.8 | HEK cytotox inactive
COc1ccc(C)cc1NCc1cc(=O)oc2cc(-c3ccccc3)c(O)cc12	IDE cell inh 20 | IDE cell inh cf inactive | HEK cytotox inactive
CSc1nc(-c2ccc(C)cc2)[nH]c1S(=O)(=O)c1ccccc1	none
COc1ccc(NC(=O)c2cccc(Oc3ccc([N+](=O)[O-])cc3Cl)c2)cc1	none
Cc1cccc(/N=C/c2c(O)[nH]c3ccccc23)n1	none
COc1cccc(CN2CC(C(=O)NCCc3ccc(C)s3)CCC2=O)c1 (stereo not drawn)	none
Cc1cccc(C(=O)Nc2ccnc(-c3cccnc3)n2)c1	IDE cell inh 44 | IDE cell inh cf 31 | HEK cytotox inactive
COc1cccc(C(=O)OCCNC(=O)c2cccnc2)c1	none
O=C(Nc1ccc(S(=O)(=O)Nc2ncccn2)cc1)c1nn(Cc2ccccc2)c(=O)c2ccccc12	none
COc1ccc(-c2cn(Cc3ccc(C(=O)NCc4ccc(C)cc4)cc3)c(C(C)N)n2)cc1 (stereo not drawn)	none
O=C(/C=C/c1ccc(F)cc1)N1CCCN(C(=O)/C=C/c2ccc(F)cc2)CC1	IDE cell inh 24 | IDE cell inh cf inactive | HEK cytotox inactive
CN(C)c1ccc(/C=C2\Oc3ccc(C#Cc4cccc(N)c4)cc3C2=O)cc1	IDE cell inh 44 (no result: TPT1 inhibitor) | IDE cell inh cf 49 | HEK cytotox inactive
Cc1[nH]n(-c2ccccc2)c(=S)c1C=Nc1cccc([N+](=O)[O-])c1	IDE cell inh 25.4 | IDE cell inh cf inactive | HEK cytotox inactive
Cc1cc2cc(C(c3nnnn3Cc3ccccc3)N3CCc4ccccc43)c(=O)[nH]c2cc1C (stereo not drawn)	IDE cell inh 16.5 | IDE cell inh cf inactive | HEK cytotox inactive
Cc1cccc(C(=O)NC(C(=O)Nc2ccc(S(=O)(=O)Nc3nccs3)cc2)C(C)C)c1 (stereo not drawn)	none (no result: IDE cell inh, proCasp7 act, procasp3 activ, TPT1 inhibitor)
COc1ccc(C(=O)N/N=C/c2c[nH]c3ccccc23)cc1	none
COc1ccc(OC)c(C(=O)N2CCC(n3nccc3NC(=O)CC(C)C)CC2)c1	none
COc1ccc(C(=O)NC(=S)N2CCOCC2)cc1[N+](=O)[O-]	none
Cc1oc2cc3oc(=O)c(CCC(=O)N4C[C@H]5C[C@@H](C4)c4cccc(=O)n4C5)c(C)c3cc2c1C	IDE cell inh 18 | IDE cell inh cf inactive | HEK cytotox inactive
COCCCn1c(SCC(=O)OC2CCCCC2)nnc1-c1ccco1	none
O=C(CCn1c(=O)oc2ccc(Cl)cc21)N1CCN(Cc2ccccc2)CC1	none
Cc1cc(C)cc(NCc2cc(=O)oc3cc(-c4ccccc4)c(O)cc23)c1	none
Cc1cccc(-n2c(O)c(C=Nc3ccccc3-c3n[nH]c(=S)[nH]c3=O)c3ccccc3c2=O)n1	IDE cell inh 22 | IDE cell inh cf 17 | HEK cytotox inactive
Cc1sc2ncnc(N3CCC(C(=O)NNC(=O)COc4ccc(Br)cc4)CC3)c2c1C	IDE cell inh 22 | IDE cell inh cf inactive | HEK cytotox inactive
COc1ccc(C(=O)NNC(=O)C2CCN(S(=O)(=O)c3ccc(C)cc3)CC2)cc1	none
Cc1ccc(Cn2c(=O)sc3ccccc3c2=O)cc1	none
O=C(Nc1ccc(Cl)cc1)c1csc(Cc2ccccc2)n1	none
CCOc1ccccc1-n1c(SCC(=O)N2CCCc3ccccc32)nnc1-c1cccnc1	IDE cell inh 33 | IDE cell inh cf 17 | HEK cytotox inactive
Cc1cccc(S(=O)(=O)Nc2cccc3c2C(=O)c2ccccc2-3)c1	IDE cell inh 50 | IDE cell inh cf 41 | HEK cytotox inactive
Cc1nn(-c2ccccc2)c(NC(=O)c2cccs2)c(-c2ccccc2Cl)c1=O	none (no result: IDE cell activ)
O=C(Nc1ccc2oc(-c3ccccc3)nc2c1)c1ccc2c(c1)OCCO2	IDE cell inh 18.9 | IDE cell inh cf inactive | HEK cytotox 23.4
COc1ccc(C)cc1S(=O)(=O)n1c([N+](=O)[O-])cnc1C	none
Cc1nn(-c2ccccc2)c(C)c1NC(=O)COC(=O)CCc1ccccc1	none
C/C(CCC(C)C)=N\NC(=S)Nc1cc(S(=O)(=O)N2CCOCC2)ccc1N1CCOCC1	none
O=C(Nc1ccc(-c2cn3ccsc3n2)cc1)c1ccc(F)c(S(=O)(=O)N2CCOCC2)c1	IDE cell inh 21 | IDE cell inh cf inactive | HEK cytotox 58
CCOC(=O)N1CCN(S(=O)(=O)c2c(C)nc3sccn3c2=O)CC1	none
C=CCNc1ncnc2c1[nH]c1ccc(C)cc12	IDE cell inh 30 | IDE cell inh cf inactive | HEK cytotox 35
COc1ccc(N(CC(=O)N/N=C(\C)CCc2ccccc2)S(=O)(=O)c2ccc(C)cc2)cc1	none
CCC(C)N(C(=O)COc1ccc(NC(C)=O)cc1)C1CCS(=O)(=O)C1 (stereo not drawn)	none
O=[N+]([O-])c1ccc(NN=Cc2ccccc2O)nc1	none (no result: IDE cell inh, proCasp7 act, procasp3 activ, TPT1 inhibitor)
N#Cc1ccccc1NC(=O)COC(=O)/C=C/c1ccc(S(=O)(=O)N2CCOCC2)cc1	none (no result: TPT1 inhibitor)
Cc1ccc(C2=NN=C(NC(=O)CSc3nncn3C)SC2)cc1	IDE cell inh 24 | IDE cell inh cf inactive | HEK cytotox inactive
CN1CCN(c2ccc(Nc3ccnc4cc(Cl)ccc34)cc2)CC1	none
O=c1[nH]c(SCc2ccc(F)cc2Cl)nc2ccccc12	none
Cc1ccc2nc(N3CCN(Cc4nnnn4Cc4ccccc4)CC3)c(C#N)cc2c1	IDE cell inh 21.0 | IDE cell inh cf inactive | HEK cytotox inactive
COc1cccc(/C=N/Nc2ncnc3c2[nH]c2ccc(C)cc23)c1OC	IDE cell inh 63 | IDE cell inh cf 59 | HEK cytotox inactive
COc1ccc(/C=C(\C#N)C(=O)c2cccn2C)cc1	none
COc1ccccc1N1CCN(S(=O)(=O)CCNC(=O)C23CC4CC(CC(C4)C2)C3)CC1	IDE cell inh 20 | IDE cell inh cf inactive | HEK cytotox 32
O=C(O)C(c1ccccc1)N1C(=O)/C(=C\c2ccc(O)c(O)c2)SC1=S (stereo not drawn)	IDE cell inh 67 | IDE cell inh cf 84 | HEK cytotox inactive
Cc1cc(C)c2c(=O)n(CC(=O)NC3CCCC3)sc2n1	IDE cell inh 27 | IDE cell inh cf inactive | HEK cytotox 80
CCC1COCCS(=O)(=O)N1Cc1cccc(C(F)(F)F)c1 (stereo not drawn)	none
